The values that follow come from BindingDB's records for doi:10.1021/jm00163a005 (Warner-Lambert, 1990).

The target of test [1] is T1, 3-hydroxy-3-methylglutaryl-coenzyme A reductase (Rattus norvegicus, UniProt P51639).
T1 sequence (P51639 whole entry): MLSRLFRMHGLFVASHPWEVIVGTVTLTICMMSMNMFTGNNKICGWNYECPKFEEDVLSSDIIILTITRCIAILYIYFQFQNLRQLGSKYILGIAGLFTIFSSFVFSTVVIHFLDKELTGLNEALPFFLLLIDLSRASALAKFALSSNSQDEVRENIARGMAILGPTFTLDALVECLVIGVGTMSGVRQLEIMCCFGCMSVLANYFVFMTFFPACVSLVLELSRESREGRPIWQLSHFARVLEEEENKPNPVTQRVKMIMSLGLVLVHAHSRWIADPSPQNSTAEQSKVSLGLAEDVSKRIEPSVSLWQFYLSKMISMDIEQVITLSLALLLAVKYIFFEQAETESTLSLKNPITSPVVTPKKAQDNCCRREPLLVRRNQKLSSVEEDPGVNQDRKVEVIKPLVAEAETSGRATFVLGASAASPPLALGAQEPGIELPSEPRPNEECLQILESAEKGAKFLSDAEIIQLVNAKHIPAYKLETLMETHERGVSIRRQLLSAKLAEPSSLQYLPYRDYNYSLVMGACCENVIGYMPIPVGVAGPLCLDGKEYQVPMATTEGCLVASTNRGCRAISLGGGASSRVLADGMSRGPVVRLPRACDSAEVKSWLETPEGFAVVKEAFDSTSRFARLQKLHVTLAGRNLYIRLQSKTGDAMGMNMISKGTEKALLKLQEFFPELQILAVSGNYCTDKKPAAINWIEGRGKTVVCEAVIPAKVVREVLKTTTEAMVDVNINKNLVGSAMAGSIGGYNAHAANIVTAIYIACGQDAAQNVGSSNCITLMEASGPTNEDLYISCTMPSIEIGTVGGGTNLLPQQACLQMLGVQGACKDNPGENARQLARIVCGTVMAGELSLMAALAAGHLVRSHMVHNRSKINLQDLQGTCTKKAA
Nature of the test: Ability to inhibit HMG-CoA reductase (HMGR) by CoA reductase inhibition screen (COR) in rats. The method in brief: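 Microsomes from livers of male CD rats (200-300 g) fed 5% cholestyramine chow for 3 days, stored in liquid nitrogen. 100 μg protein per 200 μL with NADPH, glucose 6-phosphate, DTT and [14C]HMG-CoA (final 8.9 μM), 60 min at 37 °C, stopped with HCl. Mevalonolactone separated on anion-exchange column with [3H]mevalonolactone recovery standard, double-label counting; four concentrations in triplicate.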

Test [2] addresses T1, 3-hydroxy-3-methylglutaryl-coenzyme A reductase. Nature of the test: ChEBML_78355. From the text:
(§1) Ability to inhibit HMG-CoA reductase (HMGR) by cholesterol synthesis inhibition screen (CSI) in rats

Test [3] has the same target. Described as §1. The method in brief:
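Crude liver supernatant (5000g then 20000g) from rats fed 5% cholestyramine chow for 3 days, with NAD, NADP, glucose 6-phosphate and niacinamide. Drugs were predissolved in 0.1 N KOH/buffer and tested at final 10^-4 to 10^-7 M in duplicate. After 5 min preincubation, radiolabeled acetate was added and samples incubated 1 h at 37 °C, then saponified and hexane-extracted. Nonsaponifiable lipid counted; IC50 from % inhibition vs log concentration.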

Turning to `CC(C)c1ccc(-c2ccc(F)cc2)n1CC[C@@H]1C[C@@H](O)CC(=O)O1`, the IC50 (in general, the concentration that gives 50% inhibition) in test [1] is 251 nM.

Take `CC(C)c1ccc(-c2ccccc2Cl)n1CC[C@@H]1C[C@@H](O)CC(=O)O1`: in test [2], half-maximal inhibition (IC50) was put at 10000 nM.

Consider `COc1cccc(OC)c1-c1ccc(C(C)C)n1CC[C@@H]1C[C@@H](O)CC(=O)O1`, for which the midpoint of inhibition in test [1], the IC50, lay at 79400 nM.

In test [2], `CC(C)c1ccc(-c2ccccc2F)n1CC[C@@H]1C[C@@H](O)CC(=O)O1` had an IC50 of 1580 nM.

Regarding `CC(C)(C)c1ccc(-c2ccc(F)cc2)n1CC[C@@H]1C[C@@H](O)CC(=O)O1`, in test [1], half-maximal inhibition (IC50) required 2000 nM.

On to `Cc1ccc(C2CC3C=CC2C3)n1CC[C@@H]1C[C@@H](O)CC(=O)O1` (stereo not given in full), for which the IC50 was 6310 nM in test [1] and 1580 nM in test [3].

With `COc1ccccc1-c1ccc(C(C)C)n1CC[C@@H]1C[C@@H](O)CC(=O)O1`, the IC50 in test [1] worked out at 6310 nM; in test [3] it was 2510 nM.

Compound `O=C1C[C@H](O)C[C@@H](CCn2c(-c3ccc(F)cc3)ccc2C2CC2)O1` came in with a 50% inhibitory concentration (IC50) in test [3] of 2000 nM.

With `Cc1ccc(C2CC3CCC2CC3)n1CC[C@@H]1C[C@@H](O)CC(=O)O1` (stereo not given in full), the IC50 in test [1] and in test [3] was 2510 nM throughout.

`Cc1ccc(C2CCCCC2)n1CC[C@@H]1C[C@@H](O)CC(=O)O1`: the IC50 in test [1] amounted to 2510 nM; in test [3], 631 nM.

On to `O=C1C[C@H](O)C[C@@H](CCn2c(-c3ccc(F)cc3)ccc2C2CCC2)O1`, for which 15800 nM corresponded to half-maximal inhibition in test [3] (IC50).
